The source of these data is ChEMBL document CHEMBL1146223, “Synthesis, monoamine transporter binding, properties, and functional monoamine uptake activity of 3beta-[4-methylphenyl and 4-chlorophenyl]-2 beta-[5-(substituted phenyl)thiazol-2-yl]tropanes” (J Med Chem, 2007).

One may read the Ki as a measure of affinity in units of concentration, obtained from inhibition or displacement. The IC50 is the midpoint of a concentration-inhibition curve.

The target of assay [1] is Sodium-dependent serotonin transporter (Rattus norvegicus, UniProt P31652). The experiment in a line: Displacement of [3H]paroxetine from SERT in Sprague-Dawley rat brain. It is filed as tissue-based. In short, it runs like this:
(§1)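 Male Sprague-Dawley rats (200-250 g); striata, midbrain or frontal cortex tissue used for competition binding. Final radioligand concentrations were 0.5 nM for DAT, 0.2 nM [³H]paroxetine for SERT and 0.5 nM [³H]nisoxetine for NET.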

For assay [2], the target named is Norepinephrine transporter (Rattus norvegicus, UniProt Q9WTR4). In words: Displacement of [3H]nisoxetine from NET in Sprague-Dawley rat brain. It is filed as tissue-based. In short, it runs like this:
as §1

In assay [3] the target is T1, Sodium-dependent serotonin transporter (Homo sapiens, UniProt P31645). In words: Displacement of [125I]RTI-55 from human SERT expressed in HEK cells after 90 mins. It is filed as cell-based, HEK293. In short, it runs like this:
(§2)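 Competition binding on human DAT or SERT stably expressed in HEK293 cells, using the nonselective radioligand [¹²⁵I]RTI-55.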
On the technique in general: Displacement assays read how much labelled ligand stays bound in the presence of the test substance.

In assay [4] the target is T1, Sodium-dependent serotonin transporter. The experiment in a line: Inhibition of human SERT in HEK cells assessed as [3H]serotonin reuptake. In kind it is functional, cell-based, HEK293. Put shortly:
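Human SERT stably expressed in HEK293 cells; the compound's block of radiolabelled serotonin reuptake was measured in these cells.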

Assay [5] deals with Sodium-dependent dopamine transporter (Rattus norvegicus, UniProt P23977). In words: Displacement of [3H]WIN-35428 from DAT in Sprague-Dawley rat brain. In kind it is tissue-based. In short, it runs like this: as §1
Sequence of Sodium-dependent dopamine transporter (Rattus norvegicus, UniProt P23977) (P23977 whole entry): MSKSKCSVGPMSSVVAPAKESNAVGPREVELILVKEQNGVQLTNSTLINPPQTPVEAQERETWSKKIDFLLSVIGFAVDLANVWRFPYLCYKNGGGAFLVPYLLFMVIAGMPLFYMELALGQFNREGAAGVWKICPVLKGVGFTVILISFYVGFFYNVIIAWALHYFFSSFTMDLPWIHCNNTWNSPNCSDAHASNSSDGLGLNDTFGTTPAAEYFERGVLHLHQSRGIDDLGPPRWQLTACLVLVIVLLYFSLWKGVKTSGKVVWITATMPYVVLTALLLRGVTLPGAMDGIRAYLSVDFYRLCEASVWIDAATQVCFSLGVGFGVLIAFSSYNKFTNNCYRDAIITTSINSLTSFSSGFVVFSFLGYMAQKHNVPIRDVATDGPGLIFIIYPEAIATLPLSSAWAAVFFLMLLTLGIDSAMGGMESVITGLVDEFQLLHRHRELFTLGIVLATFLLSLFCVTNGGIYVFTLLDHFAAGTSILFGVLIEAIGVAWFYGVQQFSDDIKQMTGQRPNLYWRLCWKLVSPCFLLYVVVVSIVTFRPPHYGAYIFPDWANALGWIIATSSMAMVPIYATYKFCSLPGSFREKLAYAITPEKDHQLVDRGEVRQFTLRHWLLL
Assay [6] deals with Sodium-dependent dopamine transporter (Homo sapiens, UniProt Q01959). The experiment in a line: Displacement of [125I]RTI-55 from human DAT expressed in HEK cells after 90 mins. It is filed as cell-based, HEK293. Put shortly: as §2
Sequence of Sodium-dependent dopamine transporter (Homo sapiens, UniProt Q01959) (Q01959 whole entry): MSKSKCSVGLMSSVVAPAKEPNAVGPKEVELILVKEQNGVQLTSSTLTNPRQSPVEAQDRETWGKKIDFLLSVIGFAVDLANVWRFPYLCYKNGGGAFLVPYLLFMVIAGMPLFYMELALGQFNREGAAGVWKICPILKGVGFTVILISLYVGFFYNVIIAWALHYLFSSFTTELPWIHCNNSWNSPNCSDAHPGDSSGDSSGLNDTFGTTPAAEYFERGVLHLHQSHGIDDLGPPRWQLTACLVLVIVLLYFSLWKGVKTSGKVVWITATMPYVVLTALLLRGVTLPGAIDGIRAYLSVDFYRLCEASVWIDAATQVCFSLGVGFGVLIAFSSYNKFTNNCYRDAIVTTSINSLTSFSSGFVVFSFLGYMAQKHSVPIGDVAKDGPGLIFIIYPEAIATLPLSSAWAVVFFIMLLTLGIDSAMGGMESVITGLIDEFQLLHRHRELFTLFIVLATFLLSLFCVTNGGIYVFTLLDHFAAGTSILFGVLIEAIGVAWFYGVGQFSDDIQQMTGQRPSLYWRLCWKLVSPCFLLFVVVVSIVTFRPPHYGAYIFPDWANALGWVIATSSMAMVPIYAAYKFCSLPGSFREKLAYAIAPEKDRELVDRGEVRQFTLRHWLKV
For assay [7], the target named is T2, Sodium-dependent noradrenaline transporter (Homo sapiens, UniProt P23975). The experiment in a line: Inhibition of human NET in HEK cells assessed as [3H]norepinephrine reuptake. It is filed as functional, cell-based, HEK293.
T2 sequence (P23975 whole entry): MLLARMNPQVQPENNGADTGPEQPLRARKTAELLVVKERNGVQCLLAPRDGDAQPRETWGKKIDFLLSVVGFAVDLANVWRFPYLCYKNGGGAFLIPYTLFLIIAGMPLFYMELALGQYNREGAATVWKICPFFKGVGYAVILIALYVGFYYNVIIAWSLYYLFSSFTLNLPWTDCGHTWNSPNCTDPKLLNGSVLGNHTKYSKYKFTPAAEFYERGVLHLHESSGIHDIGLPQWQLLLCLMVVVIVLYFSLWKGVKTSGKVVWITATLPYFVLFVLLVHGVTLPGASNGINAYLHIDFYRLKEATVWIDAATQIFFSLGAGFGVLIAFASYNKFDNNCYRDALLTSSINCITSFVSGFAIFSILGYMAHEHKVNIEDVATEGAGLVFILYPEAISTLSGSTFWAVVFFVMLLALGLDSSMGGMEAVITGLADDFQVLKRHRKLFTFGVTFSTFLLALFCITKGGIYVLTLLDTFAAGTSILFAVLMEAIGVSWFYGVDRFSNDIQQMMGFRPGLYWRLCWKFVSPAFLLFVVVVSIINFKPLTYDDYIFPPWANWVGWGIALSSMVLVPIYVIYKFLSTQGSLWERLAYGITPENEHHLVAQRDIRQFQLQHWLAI
Assay [8] has as its target T2, Sodium-dependent noradrenaline transporter. The experiment in a line: Displacement of [125I]RTI-55 from human NET expressed in HEK cells after 90 mins. In kind it is cell-based, HEK293.

Sequence of Sodium-dependent serotonin transporter (Rattus norvegicus, UniProt P31652) (P31652 whole entry): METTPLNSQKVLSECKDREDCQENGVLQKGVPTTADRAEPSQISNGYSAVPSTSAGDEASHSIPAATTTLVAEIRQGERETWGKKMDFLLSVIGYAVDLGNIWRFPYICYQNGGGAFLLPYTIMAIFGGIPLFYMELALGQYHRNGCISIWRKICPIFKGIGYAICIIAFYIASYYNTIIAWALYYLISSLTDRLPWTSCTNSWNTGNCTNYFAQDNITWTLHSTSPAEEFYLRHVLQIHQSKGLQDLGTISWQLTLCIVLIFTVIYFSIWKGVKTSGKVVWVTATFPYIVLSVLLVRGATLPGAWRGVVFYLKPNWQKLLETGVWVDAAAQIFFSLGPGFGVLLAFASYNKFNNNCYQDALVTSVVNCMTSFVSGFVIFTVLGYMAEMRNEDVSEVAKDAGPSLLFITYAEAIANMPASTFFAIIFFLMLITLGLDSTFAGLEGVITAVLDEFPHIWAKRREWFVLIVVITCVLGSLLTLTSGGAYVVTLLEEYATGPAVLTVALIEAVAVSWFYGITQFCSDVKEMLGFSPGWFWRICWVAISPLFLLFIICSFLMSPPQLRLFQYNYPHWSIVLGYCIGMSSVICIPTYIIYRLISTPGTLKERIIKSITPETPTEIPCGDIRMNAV
Sequence of Norepinephrine transporter (Q9WTR4 whole entry): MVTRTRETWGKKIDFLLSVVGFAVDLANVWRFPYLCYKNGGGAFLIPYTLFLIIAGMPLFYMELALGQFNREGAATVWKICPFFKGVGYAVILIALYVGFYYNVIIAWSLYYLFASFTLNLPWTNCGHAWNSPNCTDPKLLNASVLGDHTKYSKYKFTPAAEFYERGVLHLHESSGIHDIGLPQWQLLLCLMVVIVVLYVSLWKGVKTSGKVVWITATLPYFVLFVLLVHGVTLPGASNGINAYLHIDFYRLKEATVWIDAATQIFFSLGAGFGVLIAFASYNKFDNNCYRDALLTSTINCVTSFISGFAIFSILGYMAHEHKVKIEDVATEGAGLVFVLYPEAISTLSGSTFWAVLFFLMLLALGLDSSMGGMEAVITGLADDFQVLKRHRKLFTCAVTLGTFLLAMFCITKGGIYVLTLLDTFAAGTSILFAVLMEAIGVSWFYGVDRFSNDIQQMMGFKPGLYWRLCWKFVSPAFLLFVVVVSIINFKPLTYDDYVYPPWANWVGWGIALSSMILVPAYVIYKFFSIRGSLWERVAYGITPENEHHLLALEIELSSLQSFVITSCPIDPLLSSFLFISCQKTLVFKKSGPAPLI
T1 sequence (P31645 whole entry): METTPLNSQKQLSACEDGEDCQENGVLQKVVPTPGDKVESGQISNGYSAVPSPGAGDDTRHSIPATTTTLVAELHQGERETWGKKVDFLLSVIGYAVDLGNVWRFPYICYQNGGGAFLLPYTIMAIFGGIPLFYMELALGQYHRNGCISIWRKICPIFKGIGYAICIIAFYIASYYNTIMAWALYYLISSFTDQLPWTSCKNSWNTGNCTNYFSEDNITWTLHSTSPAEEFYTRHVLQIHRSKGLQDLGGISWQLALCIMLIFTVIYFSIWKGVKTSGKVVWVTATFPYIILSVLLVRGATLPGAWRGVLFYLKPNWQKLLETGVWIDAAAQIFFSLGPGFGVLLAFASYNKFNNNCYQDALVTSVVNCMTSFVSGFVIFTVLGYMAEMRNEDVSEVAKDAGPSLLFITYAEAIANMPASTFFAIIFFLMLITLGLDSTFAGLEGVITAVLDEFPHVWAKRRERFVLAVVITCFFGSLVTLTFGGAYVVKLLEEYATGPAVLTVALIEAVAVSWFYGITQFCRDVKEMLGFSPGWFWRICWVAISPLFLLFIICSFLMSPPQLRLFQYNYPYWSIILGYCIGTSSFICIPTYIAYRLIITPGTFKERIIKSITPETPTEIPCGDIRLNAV

`COc1ccc(-c2cnc([C@H]3[C@@H](c4ccc(C)cc4)C[C@@H]4CC[C@H]3N4C)s2)cc1OC`: the Ki was greater than 2000 nM in assay [1], greater than 2000 nM in assay [2], 7710 nM in assay [3] and 529 nM in assay [6]. The figures for the IC50 in assay [4] and in assay [5] were greater than 10 µM and 83 nM, respectively.
Turning to `COc1ccc(-c2cnc([C@H]3[C@@H](c4ccc(C)cc4)C[C@@H]4CC[C@H]3N4C)s2)cc1`, the Ki in assay [1] is greater than 2000 nM; in assay [2], greater than 2000 nM; in assay [3], 3670 nM; in assay [8], 3.63 µM; in assay [6], 53 nM. For the same compound, the values for the IC50 in assay [4], in assay [7] and in assay [5] were 6.8 µM, 1810 nM and 15 nM, respectively.
Take `Cc1ccc([C@H]2C[C@@H]3CC[C@H]([C@H]2c2ncc(-c4cccc([N+](=O)[O-])c4)s2)N3C)cc1`: the Ki is 10000 nM in assay [1], greater than 2000 nM in assay [2], 580 nM in assay [3] and 14 nM in assay [6]. Moreover, the IC50 was found to be 2.38 µM in assay [4] and 4 nM in assay [5].
With `CN1[C@H]2CC[C@@H]1[C@@H](c1ncc(-c3ccccc3)s1)[C@@H](c1ccc(Cl)cc1)C2`, the Ki in assay [1] is greater than 2000 nM; in assay [2], 8560 nM; in assay [3] it was 2670 nM; in assay [8], 1.84 µM; in assay [6] it was 18 nM. Also, the 50% inhibitory concentration (IC50) in assay [4] came out at 2.71 µM; in assay [7] it was 750 nM; in assay [5] it was 5.7 nM.
`CN1[C@H]2CC[C@@H]1[C@@H](c1ncc(-c3ccc(Cl)cc3)s1)[C@@H](c1ccc(Cl)cc1)C2`: the Ki was 903 nM in assay [1], greater than 2000 nM in assay [2], 2390 nM in assay [3] and 28 nM in assay [6]. In addition, the IC50 in assay [4] is 4.4 µM; in assay [5], 20 nM.
`CN1[C@H]2CC[C@@H]1[C@@H](c1ncc(-c3cccc(Br)c3)s1)[C@@H](c1ccc(Cl)cc1)C2`: the Ki is 280 nM in assay [1], greater than 2000 nM in assay [2], 1500 nM in assay [3] and 39 nM in assay [6]. Besides, the results for the IC50 in assay [4] and in assay [5] were 4 µM and 18 nM, respectively.
As for `CN1[C@H]2CC[C@@H]1[C@@H](c1ncc(-c3ccc([N+](=O)[O-])cc3)s1)[C@@H](c1ccc(Cl)cc1)C2`, the Ki in assay [1] was 980 nM; in assay [2] it was greater than 2000 nM; in assay [3], 1820 nM; in assay [6], 6.1 nM. For the same compound, the figures for the IC50 in assay [4] and in assay [5] were 3.6 µM and 20 nM, respectively.
In the case of `COc1ccc(-c2cnc([C@H]3[C@@H](c4ccc(Cl)cc4)C[C@@H]4CC[C@H]3N4C)s2)cc1`, the Ki in assay [1] was 800 nM; in assay [2], greater than 2000 nM; in assay [3], 5200 nM; in assay [6] it was 8.6 nM. Moreover, the IC50 in assay [4] came to 6.7 µM; in assay [5], 14 nM.
Turning to `Cc1ccc([C@H]2C[C@@H]3CC[C@H]([C@H]2c2ncc(-c4ccc(Cl)cc4)s2)N3C)cc1`, the Ki in assay [1] is 1110 nM; in assay [2], greater than 2000 nM; in assay [3], 1320 nM; in assay [6], 212 nM. Further, the figures for the IC50 in assay [4] and in assay [5] were 0.377 µM and 22 nM, respectively.
Turning to `Cc1ccc([C@H]2C[C@@H]3CC[C@H]([C@H]2c2ncc(-c4ccc([N+](=O)[O-])cc4)s2)N3C)cc1`, the Ki in assay [1] was 1690 nM; in assay [2], greater than 2000 nM; in assay [3] it was 1640 nM; in assay [6], 140 nM. In addition, the half-inhibitory concentration (IC50) in assay [4] was determined as 3.17 µM; in assay [5] it was 41 nM.
On to `Cc1ccc([C@H]2C[C@@H]3CC[C@H]([C@H]2c2ncc(-c4ccc(F)cc4)s2)N3C)cc1`, for which the Ki was 2240 nM in assay [1], greater than 2000 nM in assay [2], 1720 nM in assay [3] and 61 nM in assay [6]. Also, the IC50 in assay [4] was 3.2 µM; in assay [5], 12 nM.
Turning to `Cc1ccc([C@H]2C[C@@H]3CC[C@H]([C@H]2c2ncc(-c4ccc(Br)cc4)s2)N3C)cc1`, the inhibitory constant (Ki) in assay [3] amounted to 1870 nM; in assay [6] it was 130 nM. The IC50 in assay [4] stood at 1.84 µM.
Regarding `Cc1ccc([C@H]2C[C@@H]3CC[C@H]([C@H]2c2ncc(-c4ccc(Cl)c(Cl)c4)s2)N3C)cc1`, the Ki in assay [1] was 190 nM; in assay [2], greater than 2000 nM; in assay [3], 2940 nM; in assay [8], greater than 6.1 µM; in assay [6], 105 nM. In addition, the IC50 was found to be 4.4 µM in assay [4], 4000 nM in assay [7] and 102 nM in assay [5].
For `CN1[C@H]2CC[C@@H]1[C@@H](c1ncc(-c3ccc(Cl)c(Cl)c3)s1)[C@@H](c1ccc(Cl)cc1)C2`, the Ki in assay [1] was 380 nM; in assay [2], greater than 2000 nM; in assay [3], 2710 nM; in assay [6], 66 nM. Moreover, the results for the IC50 in assay [4] and in assay [5] were 5.3 µM and 440 nM, respectively.
Take `CN1[C@H]2CC[C@@H]1[C@@H](c1ncc(-c3ccc(Br)cc3)s1)[C@@H](c1ccc(Cl)cc1)C2`: the Ki in assay [1] is 840 nM; in assay [2], greater than 2000 nM; in assay [3], 5700 nM. In assay [4], the IC50 came out at 8.22 µM.
In the case of `CN1[C@H]2CC[C@@H]1[C@@H](c1ncc(-c3cccc([N+](=O)[O-])c3)s1)[C@@H](c1ccc(Cl)cc1)C2`, the Ki in assay [1] was 301 nM; in assay [2], greater than 2000 nM; in assay [3] it was 740 nM; in assay [6], 7.7 nM. The results for the IC50 in assay [4] and in assay [5] were 1.61 µM and 5 nM, respectively.
For the compound `COc1ccc(-c2cnc([C@H]3[C@@H](c4ccc(Cl)cc4)C[C@@H]4CC[C@H]3N4C)s2)cc1OC`, the Ki in assay [1] is 1510 nM; in assay [2], greater than 2000 nM; in assay [3], 3590 nM; in assay [6], 234 nM. For the same compound, the IC50 is greater than 6.8 µM in assay [4] and 65 nM in assay [5].
As to `CN1[C@H]2CC[C@@H]1[C@@H](c1ncc(-c3ccc(F)cc3)s1)[C@@H](c1ccc(Cl)cc1)C2`, the Ki is 371 nM in assay [1], greater than 2000 nM in assay [2], 653 nM in assay [3] and 12 nM in assay [6]. The IC50 was 1.01 µM in assay [4] and 6 nM in assay [5].
On to `Cc1ccc([C@H]2C[C@@H]3CC[C@H]([C@H]2c2ncc(-c4cccc(Br)c4)s2)N3C)cc1`, for which the Ki is 312 nM in assay [1], greater than 2000 nM in assay [2], 870 nM in assay [3] and 12 nM in assay [6]. The IC50 in assay [4] came out at 3.86 µM; in assay [5], 10 nM.
Take `COC(=O)[C@H]1[C@@H](c2ccccc2)C[C@@H]2CC[C@H]1N2C` [TROPARIL]: the Ki in assay [2] was 920 nM. In assay [5], this compound gave an IC50 of 23 nM.
